NTR1 ag: NTR1 (human) agonism. P30989. 330,000 tested, 0.17% active. NTR1-U2OS beta-arrestin-GFP spot imaging, agonist mode. activation, % at 20 µM. AID 493036;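 active means activation at or above 40% of the spot to cytoplasm intensity ratio, with at least 20 cells analyzed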;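 further: 0% = DMSO without peptide and 100% = 100 nM NTR1 peptide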
TAAR1 antagonist: antagonists of human TAAR1; CHO RD-HGA16 TAAR1, Fluo-8 calcium fluorescence, antagonist; inhibition, % at 3 µM; 360,000 tested, 1.5% active; AID 624466;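 active means inhibition above a per-plate cutoff, the mean inhibition of test compounds on that plate plus 3 SD, cut at about 49% in these data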;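 further: 0% = DMSO plus EC80 beta-PEA response and 100% = DMSO alone without agonist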
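Assay system: RD-HGA16 CHO cells with stable hTAAR1 and Gα16 / Reagent: EC80 β-phenethylamine stimulus / Doses: 3 µM, single point / Timing: dye loading 75 min at 37 °C, then 30 min room temperature / Measured by: Fluo-8 intracellular calcium dye fluorescence, real-time kinetic reads / Controls: vehicle wells and EC80 agonist wells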
OX1R antag-1: antagonists of human orexin 1 receptor; inhibition, % at 5 µM; AID 434989; CHO/OX1R cells, Fluo-8 calcium fluorescence, orexin A; 330,000 tested, 0.43% active; O43613;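 active means inhibition above its plate's threshold, mean inhibition of all tested compounds on the plate plus 3 SD, cut at about 37% in these data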;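 further: 0% = orexin A challenge wells and 100% = SB-334867-A antagonist wells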
Target sequence (O43613 whole entry, looked up): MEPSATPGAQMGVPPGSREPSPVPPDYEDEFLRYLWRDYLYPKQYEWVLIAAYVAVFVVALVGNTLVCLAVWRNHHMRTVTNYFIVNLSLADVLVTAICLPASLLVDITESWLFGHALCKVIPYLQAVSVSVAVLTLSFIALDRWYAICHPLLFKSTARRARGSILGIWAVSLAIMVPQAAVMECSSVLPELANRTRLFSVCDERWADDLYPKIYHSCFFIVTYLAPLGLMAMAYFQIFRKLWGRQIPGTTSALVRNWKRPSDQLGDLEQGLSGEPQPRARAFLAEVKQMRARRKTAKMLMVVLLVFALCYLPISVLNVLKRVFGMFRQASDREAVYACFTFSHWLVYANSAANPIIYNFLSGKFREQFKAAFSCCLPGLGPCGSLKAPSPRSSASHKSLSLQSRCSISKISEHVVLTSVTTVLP
TAAR1 agonist: agonists of human TAAR1; 360,000 tested, 0.99% active; Q96RJ0; CHO RD-HGA16 TAAR1, Fluo-8 calcium fluorescence; vehicle wells 0%, saturating PEA agonist 100%; activation, % at 3 µM;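 active means activation above the mean activation of all test compounds in the run plus 3 SD, cut at about 38% in these data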
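Assay system: CHO-derived RD-HGA16 cells with stable Gα16 and human TAAR1; timing: 17-24 h seeding, 75 min 37 °C dye, 30 min RT; read-out: % activation from peak over basal fluorescence ratio, DMSO-to-PEA scaled; measured by: kinetic Fluo-8 calcium fluorescence; benchmarks: low control DMSO, high control PEA (EC100); doses: 3 µM single concentration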
OX1R antag-2: blocks the human orexin 1 receptor. O43613. OX1R-expressing cells, FRET antagonist read-out. inhibition, % at 6.6 µM. 330,000 tested, 1.8% active. AID 485270; in the data active means inhibition mostly above about 38%, no sharp cut-off; inactive means mostly below about 40%;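 further: 0% = agonist challenge alone and 100% = reference antagonist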
CHO parental Ca: counter-screen: ATP calcium response change in parental CHO cells; parental CHO-K1, ATP-induced calcium, Fluo-8 fluorescence; inhibition, % at 5.6 µM; 330,000 tested, 0.63% active; AID 463079;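 active means inhibition above that plate's mean sample inhibition plus 3 SD, cut at about 26% in these data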;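 further: 0% = ATP-challenged DMSO wells and 100% = DMSO wells without ATP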
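Assay system: parental CHO cells; Read-out basis: percent inhibition of ATP-evoked calcium rise, normalized to controls; Benchmarks: ATP and no-ATP DMSO wells; Compound dosing: single nominal dose of 5.6 µM per compound; Signal: Fluo-8 calcium dye fluorescence; Also added: ATP as calcium-mobilizing challenge; Repeats: singlicate.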
NTR1 ag confirm: confirmation of agonists of human NTR1; shares compounds with NTR1 ag; NTR1-U2OS beta-arrestin-GFP translocation imaging; activation, % at 20 µM; 480 tested, 38% active;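 active means mean activation at 20 µM of at least 40%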;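 further: 0% = DMSO without peptide and 100% = 100 nM NTR1 peptide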
The depositor's hits bear a star; x = no result given. This is a sample that favours compounds with a hit; in the whole collection about 4% have one here.

SMILES	NTR1 ag	TAAR1 antagonist	OX1R antag-1	TAAR1 agonist	OX1R antag-2	CHO parental Ca	NTR1 ag confirm
O=C(COCC(=O)Nc1cccc(C(F)(F)F)c1)Nc1cccc(C(F)(F)F)c1	47.1*	-0.3	-7.3	3.8	-1.7	2.4	11.6
CC(C)(C)OC(=O)N1CCC[C@@H]1C(=O)NCc1ccccc1	x	-24.1	x	2.3	x	x	x
Oc1ccccc1OCC(O)c1ccccc1 (stereo unspecified)	-2.1	-16.6	-9.5	0.0	7.4	3.9	x
O=C(NC1CCN(Cc2ccccc2)CC1)C(NS(=O)(=O)c1cccc2nsnc12)c1ccccc1 (stereo unspecified)	0.5	1.4	-36.1	1.6	76.5	-23.4	x
N#Cc1ccccc1Sc1ccccc1N	-0.3	x	-10.9	x	19.2	-4.9	x
CC(=O)n1cc(C(C[N+](=O)[O-])SCCN)c2ccccc21 (stereo unspecified)	47.2*	x	-21.4	x	27.4	-7.0	75.9*
Cc1nc(NCCc2cnc[nH]2)c2oc3ccccc3c2n1	1.5	-8.3	-29.9	16.6	16.6	-14.3	x
COc1ccccc1CCn1cnc(-c2cccc(Br)c2)c1C(C)C	x	16.7	x	27.0	x	x	x
C=CCC[C@@H](Cc1ccc(F)cc1)C(=O)OC[C@@H](NC(=O)[C@@H](CC=C)CC(=O)N(CCO)Cc1ccccc1)c1ccccc1	6.8	36.9	-7.3	9.5	15.5	-19.3	x
COc1ccc(CCNc2ccc(C(CC(N)=O)NC(=O)Cc3cccc4ccccc34)cc2[N+](=O)[O-])cc1 (stereo unspecified)	47.9*	13.2	-10.6	1.6	11.3	-19.7	10.3
Clc1ccc(C2=Nn3c(nnc3-c3cc(-c4ccccc4)n[nH]3)SC2)cc1	46.6*	3.6	-23.5	4.5	13.7	-23.0	48.1*
CN(C(=O)Cn1cnc2ccccc2c1=O)C1CCS(=O)(=O)C1 (stereo unspecified)	-0.7	-17.3	2.4	0.2	16.1	9.5	x
COc1ccccc1NC(=O)C(C)OC(=O)c1nc2nc(C)cc(C)n2n1 (stereo unspecified)	-1.4	5.7	-12.4	1.1	21.3	4.4	x
CCCCCCOc1ccc(/C(C)=N/NC2=NCCN2)cc1[N+](=O)[O-]	41.1*	-0.2	-6.3	38.1*	4.8	-2.5	46.4*
CNC(=O)c1cc(Oc2ccc(NC(=O)Nc3ccc(Cl)c(C(F)(F)F)c3)cc2)ccn1	43.1*	46.8	39.0	44.5*	47.2*	19.1	47.8*
O=C(N[C@H](C(=O)N1CCC[C@H]1C(=O)NCCc1ccccc1Cl)c1ccccc1)c1ccc(Cl)cc1Cl	x	35.6	x	29.5	x	x	x
FC(F)(F)c1cccc(N2CCN(c3ccc4nnc(-c5ccccc5)n4n3)CC2)c1	58.4*	-20.3	-13.7	5.5	16.2	-10.0	10.4
O=C(COC(=O)c1c[nH]c2ccccc12)Nc1ccccc1	-1.0	12.4	-4.2	8.6	11.9	-4.4	x
COc1ccc(CNCC(O)COc2ccc(C(C)(C)c3ccccc3)cc2)cc1 (stereo unspecified)	49.7*	4.7	-9.5	40.5*	-9.3	36.4*	6.3
CCSc1cnn(-c2ccccc2)c(=O)c1SCC	-0.1	-19.4	-13.3	7.8	13.6	-17.3	x
CCn1c(SCC(=O)NC2=NCCS2)nnc1C(C)NC(=O)c1ccc(Cl)cc1 (stereo unspecified)	41.9*	12.3	-5.8	0.4	5.5	-13.0	-0.6
O=C(CC(c1ccccc1)c1cc(Br)ccc1O)NCCN1CCOCC1 (stereo unspecified)	43.4*	-8.6	-19.7	11.4	15.2	-22.9	0.7
Cc1ccc(O)c(-c2cc(-c3cccc(Br)c3)n[nH]2)c1	54.5*	6.5	23.6	-0.7	12.3	54.1*	21.5
CCCCn1c(N)c(N(CCOC)C(=O)c2ccc(N3CCCC3=O)cc2)c(=O)[nH]c1=O	-0.3	-11.5	4.9	6.1	12.9	0.8	x

Screening data as filed in PubChem BioAssay.
